MEKK2mut PB1 HTS: MEK5 binding signal on mutant MEKK2 PB1, primary screen, biochemical, multiplex bead flow cytometry, Alexa488-MEK5; Alexa488-MEK5 binding to MEKK2 mutant; percent response, % at 10 µM; actives 0.35% (n = 290,000); AID 1530, 2009; in the data active = percent response above about 24%, passing the limit was not always enough
MEKK2wt PB1 HTS: modulators of MEK5 binding to wildtype MEKK2, primary screen, biochemical, multiplex bead flow cytometry, Alexa488-MEK5; AID 1531, 2009; actives 1.1% (n = 290,000); binding response (% of control), % at 10 µM; Alexa488-MEK5 binding to MEKK2 WT; actives lie on both sides; Mitogen-activated protein kinase kinase kinase 2 (Homo sapiens), Q9Y2U5; in the data active = binding response below about 67% or above about 130%
MEKK3 PB1 HTS: modulators of MEKK3-MEK5 PB1 binding, primary screen, biochemical, wildtype MEKK3, multiplex bead flow cytometry, Alexa488-MEK5; Mitogen-activated protein kinase kinase kinase 3 (Homo sapiens), Q99759; bead-based flow cytometry, Alexa488-MEK5 binding to MEKK3; actives lie on both sides; 0 = blocked by unlabeled MEK5, 100 = vehicle; binding response (% of control), % at 10 µM; actives 1.4% (n = 290,000);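 active = binding response more than 3 SD above or below the average of its plate-row segment, actives on both sides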;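 also: Alexa488 bead fluorescence after subtracting the streptavidin-only scavenger bead signal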
Target sequence (Q99759 whole entry, looked up): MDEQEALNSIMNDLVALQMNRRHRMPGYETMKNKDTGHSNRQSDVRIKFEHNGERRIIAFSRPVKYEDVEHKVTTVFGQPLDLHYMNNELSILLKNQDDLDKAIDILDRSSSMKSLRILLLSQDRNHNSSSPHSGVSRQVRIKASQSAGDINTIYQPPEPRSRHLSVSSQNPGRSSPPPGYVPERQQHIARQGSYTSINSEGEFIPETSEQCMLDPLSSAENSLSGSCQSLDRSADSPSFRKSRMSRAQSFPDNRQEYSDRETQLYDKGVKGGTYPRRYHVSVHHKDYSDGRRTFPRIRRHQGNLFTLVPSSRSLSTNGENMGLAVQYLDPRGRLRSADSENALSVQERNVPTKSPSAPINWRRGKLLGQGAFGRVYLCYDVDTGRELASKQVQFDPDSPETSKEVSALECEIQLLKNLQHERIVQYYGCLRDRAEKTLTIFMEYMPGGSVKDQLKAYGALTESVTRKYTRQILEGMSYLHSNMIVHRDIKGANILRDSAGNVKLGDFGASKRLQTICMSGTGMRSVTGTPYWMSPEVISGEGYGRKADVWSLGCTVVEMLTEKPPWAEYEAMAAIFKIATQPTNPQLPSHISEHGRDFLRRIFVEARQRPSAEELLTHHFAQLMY
Hep lipid drop: inhibitors of hepatocyte lipid droplet formation, primary screen, imaging, high-throughput imaging, BODIPY stain. AML12 mouse hepatocytes, oleate lipid droplets. inhibition, % at 6.5 µM. actives 0.4% (n = 240,000). AID 1656, 2009;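 active = lipid droplet intensity inhibited by at least 50%, with more than 500 cells counted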
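Assay system: AML12 hepatocytes (mouse) / Also added: 100 µM oleic acid challenge / Times: overnight treatment with compound plus oleate / Detection: high-content imaging of BODIPY-stained droplets and DAPI nuclei / Evaluation: % inhibition of lipid droplet signal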
MEKK2wt confirm: modulators of MEK5 binding to wildtype MEKK2, confirmation, biochemical, single concentration, multiplex bead flow cytometry; shares compounds with MEKK3 PB1 HTS; Alexa488-MEK5 binding to MEKK2 WT; actives lie on both sides; binding response (% of control), % at 10 µM; actives 2.4% (n = 5,900); in the data active = binding response below about 16% or above about 210%; inactive = in between
MEKK2mut confirm: mutant MEKK2 PB1-MEK5 binding signal retest – biochemical, single concentration, multiplex bead flow cytometry, confirmation | Alexa488-MEK5 binding to MEKK2 mutant | AID 1893, 2009 | percent response, % at 10 µM | actives 2% (n = 5,900) | shares compounds with MEKK3 PB1 HTS; in the data active = percent response mostly above about 71%, no sharp cut-off; inactive = mostly below about 38%;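 also: higher means compound restores mutant binding toward wildtype level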
MEKK3-MEK5 inh: MEKK3 wild-type PB1 binding to MEK5, inhibitors, confirmation, biochemical, bead multiplex flow cytometry, single concentration, wildtype. actives 1.8% (n = 5,900). binding response (% of control), % at 10 µM. shares compounds with MEKK3 PB1 HTS. Alexa488-MEK5 binding to MEKK3; stronger effect = lower value;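 active = binding response below 72% of control, or above a set upper limit, though filed actives all read lower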
Hits are given with their value; 0 = inactive; - = no result given; ! = not confirmed by another sample; [ ] = another dose, or the depositor's remark. Hits are enriched below; roughly 2.6% of the tested compounds scored in any of these assays.

SMILES	MEKK2mut PB1 HTS	MEKK2wt PB1 HTS	MEKK3 PB1 HTS	Hep lipid drop	MEKK2wt confirm	MEKK2mut confirm	MEKK3-MEK5 inh
O=C(Cc1ccccc1)Nc1ccccc1C(=O)N1CCN(c2ccccc2)CC1	0	0	0	0	-	-	-
COc1ccc(C(=O)N2CCC(C(=O)O)CC2)c2ccccc12	0	0	0	0	-	-	-
Cc1oc(-c2ccccc2Cl)nc1Cn1cccc1C1=NC(c2ccccc2)CO1 (stereo not drawn)	0	29.0[inhibitor]	19.0[inhibitor]	-	0	0	0
O=C(/C=C/c1ccc(Cl)c([N+](=O)[O-])c1)Nc1cccc(NC(=O)c2ccco2)c1	0	0	143.0	0	0	0	0
Cc1cccc(OCC(=O)Nc2ccc(C(=O)c3ccc(C(=O)O)cc3)cc2)c1	0	0	0	0	-	-	-
Cc1ccc(NC(=O)CSc2nnc(COc3ccc(C#N)cc3)n2-c2ccccc2)cc1C	0	1.0[inhibitor]	1.0[inhibitor]	-	0	0	0
CC(C)NCC(O)COC1CCC(C(C)(C)C)CC1 (stereo not drawn)	0	0	0	0	-	-	-
Cn1c(N)c(C(=O)COC(=O)CCCOc2ccc(Cl)cc2Cl)c(=O)n(C)c1=O	0	0	0	0	-	-	-
COc1cc(Cl)c(C)cc1NC(=O)c1ccc(S(C)(=O)=O)cc1	0	0	45.0[inhibitor]	0	0	0	0
OCC1(Cc2ccccc2)CCN(Cc2cnn(-c3ccccc3F)c2)CC1	362	520	0	0	0	0	0
C#CC(=O)N(c1cccc(OC)c1)C(C(=O)NC1CCCC1)c1cccs1 (stereo not drawn)	0	0	0	-	-	-	-
COC(=O)c1nnn(-c2ccsc2C(=O)OC)c1C(=O)OC	0	0	145.0	0	0	0	0
O=C(O)c1cccc(N2C(=O)CSC2c2ccccc2)c1 (stereo not drawn)	0	0	0	0	-	-	-
Cc1cc(C(=O)Nc2ccc(C#N)cc2)on1	0	8.0[inhibitor]	4.0[inhibitor]	0	0	0	0
Fc1ccc([C@@H]2CCNC[C@H]2COc2ccc3c(c2)OCO3)cc1	0	144!	0	0	0	0	0
O=C(c1ccco1)N1CCN(CC(O)Cn2c3ccccc3c3ccccc32)CC1 (stereo not drawn)	0	0	129.0	0	0	0	0
O=C(c1ccccc1)N(Cc1ccco1)C1CCS(=O)(=O)C1 (stereo not drawn)	0	0	0	-	-	-	-
COc1ccc(-c2noc(CNC(=O)CCN3C(=O)[C@H]4CC=CC[C@H]4C3=O)n2)cc1	0	0	0	0	-	-	-
O=C(Nc1cccc(O)c1)C(Cc1ccccc1)N1C(=O)c2cccc3cccc(c23)C1=O (stereo not drawn)	0	0	140.0	0	0	0	0
O=C(CSc1nnc(COc2ccccc2)n1Cc1ccco1)c1ccc(F)cc1	0	0	0	-	-	-	-
CN(C)c1ccc(NC(=O)CN2CCN(CC(=O)Nc3ccc(F)cc3)CC2)cc1	0	0	0	0	-	-	-
O=C(c1c[nH]c(C(=O)C(Cl)(Cl)Cl)c1)c1ccc(F)cc1Cl	0	-2.0[inhibitor]	1.0[inhibitor]	0	0	0	0
Cc1ccc(Cn2cc(S(=O)(=O)c3ccc(Cl)cc3)c(=O)c3cc(F)ccc32)cc1	0	0	132	0	0	0	0
CCOC(=O)Cn1nc(C)c(NC(=O)c2ccc(Br)o2)c1C	0	0	0	-	-	-	-
Cc1noc(C)c1CSCC(=O)N(C)CC(=O)Nc1ccc(Cl)cc1	0	0	0	0	-	-	-
SMILES	MEKK2mut PB1 HTS	MEKK2wt PB1 HTS	MEKK3 PB1 HTS	Hep lipid drop	MEKK2wt confirm	MEKK2mut confirm	MEKK3-MEK5 inh
CC(C)(C)N(Cc1ccccc1)C(=O)CCc1ccccc1	0	0	0	0	-	-	-
O=[N+]([O-])c1ccc(N/N=C/c2cn(-c3ccccc3)nc2-c2ccccc2)cc1	27.0	11.0	0	-	0	0	0
COc1ccc(C2=NS(=O)(=O)N(C)C(C(=O)N3CCCCC3C)=C2)cc1 (stereo not drawn)	0	0	0	0	-	-	-
COc1ccc(-c2nn(-c3ccccc3C)cc2CNCCc2cnc[nH]2)cc1F	0	149.0	0	0	0	0	0
CC(C)OC(=O)CSc1nc2ncccc2[nH]1	0	45[inhibitor]	33[inhibitor]	-	0	0	0
CCN1C(=O)c2cccc3c(S(=O)(=O)NCCCN4CCOCC4)ccc1c23	0	0	125	-	0	0	0
COc1ccc(NC(=S)N(CCCN2CCC(C)CC2)Cc2cccs2)cc1Cl	0	0	0	0	-	-	-
CC(C)(C)OC(=O)N1CCC(CC2CC(c3cccc(Br)c3)=NO2)(C(=O)O)CC1 (stereo not drawn)	0	0	0	0	-	-	-
Cc1nc(NC(=O)CSc2nncs2)c(Cl)cc1Cl	0	0	0	0	-	-	-
COc1ccc(C(=O)Nn2c(CCC(=O)O)ccc2-c2ccc(C)cc2)cc1OC	0	0	0	0	-	-	-
COc1ccc(OC2OC3COC(C)(C)OC3C(O)C2NC(C)=O)cc1 (stereo not drawn)	24.0	0	0	0	0	0	0
NC(=O)COC(=O)c1oc2ccccc2c1CSc1ccc(Cl)cc1	0	0	157.0	0	0	0	0
CCCc1ccc2oc(C(=O)N(Cc3nccn3C)C(C)C)c(C)c2c1	0	0	0	0	-	-	-
CCOc1ccccc1-n1nnnc1SC(C)C(=O)OC (stereo not drawn)	0	0	0	0	-	-	-
CN(C)CCCN(C(=O)COc1ccc(Cl)cc1)c1nc2c(F)cccc2s1	0	162	0	0	0	0	0
COc1cc(NC(=O)COC(=O)c2ccc(S(=O)(=O)N3CC(C)CC(C)C3)cc2)c(C)cc1[N+](=O)[O-] (stereo not drawn)	0	0	0	0	-	-	-
CCN(CC)c1ccc(N=Cc2ccc(N(CC)CC)cc2O)cc1	0	0	0	0	-	-	-
O=[N+]([O-])c1ccc(Cl)c(C[n+]2cccc3ccccc32)c1	0	0	0	0	-	-	-
Cc1ccc(C(=O)N/C(=C\c2ccc(-c3ccccc3[N+](=O)[O-])o2)C(=O)NCCCN(C)C)cc1	25	0	0	0	0	0	0
O=c1cc(CSc2ccccc2)nc(-c2ccncc2)[nH]1	0	0	46[inhibitor]	0	0	0	0
NC(=O)NC(=O)CN1c2cccc3cccc(c23)S1(=O)=O	0	0	0	0	-	-	-
COc1ccc2[nH]c(C)c(CCNC(=S)Nc3cc(C)cc(C)c3)c2c1	0	0	0	0	-	-	-
Cc1cc(C)c(C#N)c(N2CCSCC2)n1	0	3.0[inhibitor]	2.0[inhibitor]	-	0	0	0
Cc1cc(C)c(NC(=O)CN2CCN(c3ccccn3)CC2)c(C)c1	0	0	0	0	-	-	-
CSc1cccc(NC(=S)N2CCC(N(C)C(C)C)CC2)c1	0	0	50[inhibitor]	0	0	0	0

Source: PubChem (several laboratories)
